# This is a sample that favours compounds with a hit; in the whole collection about 4.1% have one here.
# KCNK3 block – human KCNK3 channel inhibitors, primary screen, CHO cells, FluxOR thallium flux, B-score | 0.84% of 340,000 active | Potassium channel subfamily K member 3 (Homo sapiens), O14649 | B-score at 10 µM | FluxOR fluorescence; stronger effect = lower value;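 active = B-score under library mean minus 4 SD, starting fluorescence ratio at most library mean plus 5 SD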;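 note: more negative B-score means stronger inhibition of thallium flux through KCNK3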
# hERG rescue – hERG rescue from dofetilide block, primary screen, cell-based, CHO-hERG, FluxOR thallium flux, dofetilide IC70; Voltage-gated inwardly rectifying potassium channel KCNH2 (Homo sapiens), Q12809; dofetilide IC70 present; activation (rescue from dofetilide block), less the hit threshold, % at 10 µM; 0.51% of 310,000 active; AID 1511, 2009;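 active = activation above the mean of controls blocked by dofetilide plus 5 SD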;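 note: thallium influx through hERG after potassium depolarization seen as dye fluorescence rise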
# KCNQ1 pot – potentiators or activators of KCNQ1 channel, primary screen, cell-based, thallium flux, high-throughput; Potassium voltage-gated channel subfamily KQT member 1 (Homo sapiens), P51787; CHO-K1 KCNQ1, thallium flux FluxOR fluorescence; stronger effect = higher value; B-score at 10 µM; 0.35% of 310,000 active;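 active = fluorescence ratio B-score, a plate-corrected score, at least three library SD, with initial intensity B-score within 5 SD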
#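 System: CHO-K1 cells stably expressing KCNQ1 / Medium: assay buffer for compound exposure, DMSO matched across wells / Reagent: thallium- and potassium-containing depolarizing buffer / Compound: one concentration, matched DMSO / Incubation: 20 min compound pretreatment at room temperature / Measured by: kinetic FluxOR fluorescence, 10 s baseline plus 110 s post-stimulus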
# KCNQ1 inh – inhibitors of human KCNQ1 channel, primary screen, cell-based, thallium flux, high-throughput; Potassium voltage-gated channel subfamily KQT member 1 (Homo sapiens), P51787; CHO-K1 KCNQ1, FluxOR thallium flux fluorescence; stronger effect = higher value; B-score at 10 µM; 1.3% of 310,000 active;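 active = compounds whose thallium flux B-score, printed positive for inhibition, exceeds three library SD while starting fluorescence stays within three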;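 note: channel opened by potassium depolarization with thallium stimulus after 20 min compound exposure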
# KCNK9 block – KCNK9 potassium channel inhibitors, primary screen, HEK293 cells, thallium flux. Potassium channel subfamily K member 9 (Homo sapiens), Q9NPC2. 1.2% of 310,000 active. B-score at 10 µM. FluxOR thallium flux fluorescence; stronger effect = lower value;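 active = ratio B-score over 3 SD below the library mean, with starting fluorescence within 5 SD of its mean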;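 note: negative B-score means less thallium flux so channel inhibition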
# Cl transport mod – KCC2 cotransporter modulators, thallium flux, primary screen, cell-based, HEK293 KCC2, FluoZin-2 fluorescence, MLSMR. AID 1456, 2008. KCC2 cells, thallium flux FluoZin-2 fluorescence. 2.2% of 190,000 active. B-score of Tl+ flux slope (higher = more flux/activation; lower = inhibition) at 10 µM. Solute carrier family 12 member 5 (Homo sapiens), Q9H2X9;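 active = thallium flux slope and its plate-corrected score both differing from the plate sample mean at a set confidence after two filtering rounds, in either direction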;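 note: slope of fluorescence scaled to starting intensity during 10 to 20 s after thallium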
# Target sequence (Q9H2X9 whole entry, looked up): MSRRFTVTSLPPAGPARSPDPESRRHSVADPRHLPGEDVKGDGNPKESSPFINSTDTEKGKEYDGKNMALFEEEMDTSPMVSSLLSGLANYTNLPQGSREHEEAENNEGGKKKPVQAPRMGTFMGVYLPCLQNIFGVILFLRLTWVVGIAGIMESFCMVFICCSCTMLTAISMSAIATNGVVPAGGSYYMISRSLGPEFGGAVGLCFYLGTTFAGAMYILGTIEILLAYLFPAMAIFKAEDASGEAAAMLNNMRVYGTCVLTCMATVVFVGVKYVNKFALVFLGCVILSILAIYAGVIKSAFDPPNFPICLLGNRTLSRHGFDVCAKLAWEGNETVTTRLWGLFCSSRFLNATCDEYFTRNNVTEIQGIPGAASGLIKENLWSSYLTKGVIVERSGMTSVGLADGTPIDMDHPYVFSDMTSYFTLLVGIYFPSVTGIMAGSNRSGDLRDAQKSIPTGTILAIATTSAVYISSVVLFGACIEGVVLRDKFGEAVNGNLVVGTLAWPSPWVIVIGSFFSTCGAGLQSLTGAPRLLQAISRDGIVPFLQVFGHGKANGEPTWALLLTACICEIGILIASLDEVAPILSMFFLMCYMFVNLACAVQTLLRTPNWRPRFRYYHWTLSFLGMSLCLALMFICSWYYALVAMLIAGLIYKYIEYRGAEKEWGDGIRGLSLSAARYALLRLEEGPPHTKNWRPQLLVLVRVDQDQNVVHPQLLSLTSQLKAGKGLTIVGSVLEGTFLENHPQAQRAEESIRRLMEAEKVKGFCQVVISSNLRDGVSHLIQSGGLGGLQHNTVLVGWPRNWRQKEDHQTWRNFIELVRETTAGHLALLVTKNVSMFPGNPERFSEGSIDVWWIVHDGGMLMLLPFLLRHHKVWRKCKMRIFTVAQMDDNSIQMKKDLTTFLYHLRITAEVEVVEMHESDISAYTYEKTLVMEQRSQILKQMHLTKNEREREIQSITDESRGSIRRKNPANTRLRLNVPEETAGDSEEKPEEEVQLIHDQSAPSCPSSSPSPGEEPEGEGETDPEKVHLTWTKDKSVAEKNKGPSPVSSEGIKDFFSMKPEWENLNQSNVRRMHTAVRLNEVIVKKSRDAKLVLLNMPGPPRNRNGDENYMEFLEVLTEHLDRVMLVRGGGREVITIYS
# KCC2 secondary – KCC2 modulators in sodium-free buffer, confirmation, cell-based, HEK293 KCC2, thallium flux, secondary assay | normalised thallium flux (F/F0 slope) at 10 µM | shares compounds with Cl transport mod | FluoZin2 fluorescence; stronger effect = higher value | 15% of 3,700 active;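 active = thallium flux slope above the same plate's solvent-only control mean plus 3 SD; inconclusive = the two replicate wells disagree; inactive = no significant difference from solvent-only control wells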
# KCC2 bumet counter – thallium flux persisting under bumetanide in KCC2 cells, confirmation, counter-screen for KCC2 modulator project, cell-based, HEK293 KCC2, FluoZin2, secondary assay 3. 49% of 3,700 active. HEK293-KCC2 + bumetanide/ouabain; stronger effect = higher value. normalized thallium flux at 10 µM. shares compounds with Cl transport mod;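 active = thallium entry rate above the same plate's blocked-transporter control wells by more than 3 SD; inconclusive = the two repeat wells disagree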;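 note: raw slope of fluorescence over initial fluorescence between 10 and 20 s after thallium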
# KCC2 sec2 – KCC2 modulators without ouabain present, confirmation, cell-based, HEK293 KCC2, thallium flux, FluoZin2, secondary assay 2; thallium flux FluoZin2 fluorescence; actives lie on both sides; F/F0 rise rate, 10–20 s post-thallium; AID 1715, 2009; normalized thallium flux at 10 µM; 23% of 3,700 active; shares compounds with Cl transport mod;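 active = thallium flux slope more than 3 SD above or below the plate's solvent-only control mean, mostly below; inconclusive = the two repeat wells disagreed; inactive = no significant shift from solvent-only controls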;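 note: raw slope with 0.1% DMSO as baseline and bumetanide as block control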
# HEK293 Tl flux – thallium flux modulation in parental HEK cells, confirmation, counter-screen for KCC2 modulator project, cell-based, counterscreen 1. shares compounds with Cl transport mod. HEK293 parental cells, thallium flux FluoZin2, ouabain; baseline-ratio fluorescence slope, 10–20 s after thallium. thallium flux rate (normalised fluorescence) at 10 µM. 46% of 3,700 active. AID 1716, 2009;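 active = thallium flux rate significantly above the same plate's solvent-only control wells, beyond their mean plus 3 SD; inconclusive = the two replicate wells gave conflicting results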
# KCC2 retest ouab – KCC2 inhibitors and activators, ouabain retest, confirmation, HEK-KCC2 cells | HEK293-KCC2, thallium flux FluoZin2 fluorescence; bidirectional: low = inhibitor, high = activator | shares compounds with Cl transport mod | raw Tl+ flux slope (below DMSO = inhibition, above = activation) at 10 µM | 48% of 3,700 active | AID 1717, 2009;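 active = thallium flux slope beyond 3 SD from same-plate DMSO control mean in most replicates, usually higher, sometimes lower; inconclusive = repeat tests gave conflicting results; inactive = no significant difference from controls in most replicates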;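 note: slope of initial-normalized fluorescence between seconds 10 and 20 after thallium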
# HEK counter2 – native HEK Tl+ uptake effects, second counter-screen – HEK cells, counterscreen 2, counter-screen for KCC2 modulator project, confirmation | 33% of 3,700 active | AID 1718, 2009 | shares compounds with Cl transport mod | HEK293 parental, thallium flux FluoZin-2 fluorescence slope | thallium flux slope at 10 µM;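 active = thallium flux slope above the same plate's solvent-control mean plus 3 SD in both duplicate wells; inconclusive = duplicate wells that disagreed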;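 note: run without ouabain in cells lacking the KCC2 cotransporter; slope of fluorescence scaled to its starting value between 10 and 20 s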
# Active calls of the source: *; i = inactive; ? = inconclusive; · = no result given.
SMILES,KCNK3 block,hERG rescue,KCNQ1 pot,KCNQ1 inh,KCNK9 block,Cl transport mod,KCC2 secondary,KCC2 bumet counter,KCC2 sec2,HEK293 Tl flux,KCC2 retest ouab,HEK counter2
COC(=O)c1sc(NC(=O)c2ccc3c(c2)OCO3)c(C#N)c1C,i,·,·,·,·,·,·,·,·,·,·,·
CCN1C/C(=C/c2ccc(N3CCOCC3)cc2)C(=O)/C(=C/c2ccc(N3CCOCC3)cc2)C1,i,-20.4,i,i,i,-5.42*,0.00364*,0.00161*,0.0297*,?,0.00886*,0.0105
C/C(=N\Nc1nc2ccc(Cl)cc2o1)c1ccccc1,i,-5.1,i,i,i,10.2*,0.00639,0.00488,0.0334,0.013*,0.022,0.0154*
O/C(=C\c1ccc2ccccc2n1)c1ccc(O)cc1O,i,-11.8,i,i,i,-5.07*,0.00579*,0.00548,0.0294,0.00747,0.0144*,0.0111
O=C(Nc1ccncc1)C1CC(=O)N(Cc2ccccc2)C1 (stereo not given),i,·,·,·,·,·,·,·,·,·,·,·
CSc1ccccc1NC(=O)CN(C)CC(=O)c1c(C)[nH]c2ccccc12,i,·,·,·,·,·,·,·,·,·,·,·
CCc1nn(C(C)C(=O)N2CCc3ccccc3C2)c(=O)c2cc3occc3n12 (stereo not given),i,-9.6,i,i,i,-5.93*,?,0.00414,0.0222*,0.0061*,0.0122*,?
O=C(CSc1nnc(C2CC2)n1Cc1ccccc1)c1cc2ccccc2o1,i,-7.8,i,i,i,-3.84*,0.0066,?,0.0239*,0.0069,?,0.00938
COc1cc(NC(=O)c2cc(-c3cccnc3)nc3ccc(Br)cc23)cc(OC)c1,i,-2.3,i,i,i,-0.921,·,·,·,·,·,·
CCOC(=O)[C@H]1[C@H]2COc3ccc(Cl)cc3[C@@H]2N2C(=O)c3cc(F)c(F)cc3NC(=O)[C@@]12C,i,·,·,·,·,·,·,·,·,·,·,·
COc1ccc(CCNc2oc(COc3ccccc3)nc2C#N)cc1,i,-14.0,i,i,i,·,0.0079,0.00471,0.0356,?,?,0.0108
O=C(c1cc(-c2ccc(Cl)cc2)n(-c2ccc(Cl)c(Cl)c2)n1)N1CCOCC1,i,-6.5,i,i,i,0.192,·,·,·,·,·,·
N/C(=N\O)c1cn(Cc2ccccc2Cl)c2ccccc12,i,-12.1,i,i,i,·,·,·,·,·,·,·
Cc1cc(C)n2c(SCC(=O)Nc3ccccc3C#N)nnc2n1,i,·,·,·,·,·,·,·,·,·,·,·
N#Cc1nc(Cc2ccccc2)oc1NCc1ccccc1Cl,i,-11.8,i,i,i,-2.94*,0.00748,0.00581,0.0301,0.0057*,0.0159*,0.00992
O=C1C2Sc3[nH]c(=O)sc3C(c3cc([N+](=O)[O-])ccc3O)C2C(=O)N1c1ccccc1 (stereo not given),i,-11.6,i,i,i,-0.894,·,·,·,·,·,·
Cc1cccc(NC(=O)CSc2nnc(CSc3nc(C)cc(C)n3)n2Cc2ccco2)c1,i,-11.0,i,i,i,·,0.00656,0.00406,0.0299,?,0.0164,0.00933
CC(C)(C)C(=O)NC(=S)NNC(=O)c1ccc(Cl)cc1Cl,i,-8.7,16*,i,i,38.4*,0.0311*,0.05*,0.0388,0.0526*,0.0583*,0.0171*
CCOC(=O)C1=C2NC(=O)c3ccccc3N2C(=O)C1,i,-20.8,i,i,i,40.2*,0.0142*,0.0908*,0.0369,0.0367*,0.0693*,0.018*
O=C(O)/C=C/c1cn(Cc2ccccc2)nc1-c1ccc(Cl)cc1,i,-13.1,i,i,i,-4.74*,?,0.00601,?,0.00624,0.0121*,0.0101
O=C(NC(=S)N1CCN(C/C=C/c2ccccc2)CC1)c1ccco1,i,-10.3,i,i,i,4.21*,0.00549,0.0153*,0.0325,0.0136*,?,0.0162*
C=CCNC(=O)NC(=O)CSc1nc2cc([N+](=O)[O-])ccc2n1-c1cccc(C(F)(F)F)c1,i,-8.0,i,i,i,7.61*,0.00792,0.0137*,0.032,0.0107*,?,0.00949
CC(=O)c1ccc(NC(=O)CCNC(=O)c2ccc(Cl)cc2)cc1,i,-6.2,i,i,i,·,·,·,·,·,·,·
O=C(O)/C=C/c1cn(Cc2ccccc2Cl)nc1-c1ccccc1,i,-11.6,i,i,i,-5.08*,0.00665,0.00442,0.0237*,0.00734,0.0115*,0.01
Fc1ccccc1COc1ccc(Br)cc1CNCc1ccncc1,i,-15.4,i,i,i,-3.34*,?,0.00575,0.0341,0.00682,0.014*,0.0105
COc1ccccc1CNc1ccc(CNc2ncn[nH]2)cc1,i,-4.8,i,i,i,0.63,·,·,·,·,·,·
COc1ccccc1CNC(=O)COC(=O)CSc1ccc(Cl)cc1,i,-6.8,i,i,i,·,·,·,·,·,·,·

# High-throughput results: PubChem, several laboratories
